17 compounds from ChEMBL document CHEMBL3576814, “N (1)-Fluoroalkyltryptophan Analogues: Synthesis and in vitro Study as Potential Substrates for Indoleamine 2,3-Dioxygenase” (ACS Med Chem Lett, 2015) can be followed below.

The structures appear in SMILES notation.

Data set [1] addresses Indoleamine 2,3-dioxygenase 1 (Homo sapiens) (UniProt P14902). The data set can be described thus: Activity of recombinant human IDO assessed as retention time treated with 5-HO-L-Trp by HPLC analysis. In outline: (§1)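 rhIDO incubation mixtures analysed by HPLC or UPLC, eluting with CH3CN/10 mM ammonium acetate 10/90 or 5/95 (v/v) at 0.7 mL/min. UV detection uses 221 and 284 nm for substrates and 321 or 360 nm for products. Product peaks are collected for mass spectrometry.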

The target is the same in data set [2]. Kind of data set: Activity of recombinant human IDO assessed as retention time treated with L-Trp by HPLC analysis. In outline:
as §1

Data set [3] deals with Tryptophan 2,3-dioxygenase (Homo sapiens) (UniProt P48775). The data set can be described thus: Activity of 1 uM recombinant human TDO assessed as substrate consumption at 100 uM at 37 degC at pH 7.5 after 1 hr by HPLC with fluorescence detection method. The essentials:
(§2)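 Recombinant human TDO (1 or 10 μM enzyme) incubated with substrate at 100 μM, 37 °C, pH 7.5, for 1 h. Perchloric acid is then added and the mixture analysed by HPLC with fluorescence detection. Read-out is percentage of substrate consumed.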

Data set [4] has the same target. The data set can be described thus: Activity of 10 uM recombinant human TDO assessed as substrate consumption at 100 uM at 37 degC at pH 7.5 after 1 hr by HPLC with fluorescence detection method. The essentials:
as §2

Data set [5] in a line: Retention time of the compound by HPLC analysis. It counts as physicochemical. The essentials: as §1
Data set [6] concerns the target Indoleamine 2,3-dioxygenase 1 (Homo sapiens) (UniProt P14902). Kind of data set: Activity of recombinant human IDO assessed as retention time treated with 1-Me-L-Trp by HPLC analysis. The essentials: as §1
Data set [7] shares this target. The data set can be described thus: Activity of recombinant human IDO assessed as retention time treated with 1-FETrp by HPLC analysis. In outline:
as §1

Tryptophan 2,3-dioxygenase (Homo sapiens), sequence (P48775 whole entry, looked up): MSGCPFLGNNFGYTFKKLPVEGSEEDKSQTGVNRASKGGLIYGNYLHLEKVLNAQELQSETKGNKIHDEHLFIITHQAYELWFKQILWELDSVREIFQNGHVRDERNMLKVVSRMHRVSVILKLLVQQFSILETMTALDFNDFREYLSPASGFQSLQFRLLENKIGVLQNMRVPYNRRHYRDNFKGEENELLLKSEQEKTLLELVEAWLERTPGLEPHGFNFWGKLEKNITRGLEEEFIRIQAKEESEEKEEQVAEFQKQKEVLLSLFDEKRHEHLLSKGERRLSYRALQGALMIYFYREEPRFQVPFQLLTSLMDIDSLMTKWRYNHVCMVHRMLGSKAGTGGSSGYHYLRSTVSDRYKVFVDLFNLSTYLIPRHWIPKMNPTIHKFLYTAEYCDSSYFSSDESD
Indoleamine 2,3-dioxygenase 1 (Homo sapiens), sequence (P14902 whole entry, looked up): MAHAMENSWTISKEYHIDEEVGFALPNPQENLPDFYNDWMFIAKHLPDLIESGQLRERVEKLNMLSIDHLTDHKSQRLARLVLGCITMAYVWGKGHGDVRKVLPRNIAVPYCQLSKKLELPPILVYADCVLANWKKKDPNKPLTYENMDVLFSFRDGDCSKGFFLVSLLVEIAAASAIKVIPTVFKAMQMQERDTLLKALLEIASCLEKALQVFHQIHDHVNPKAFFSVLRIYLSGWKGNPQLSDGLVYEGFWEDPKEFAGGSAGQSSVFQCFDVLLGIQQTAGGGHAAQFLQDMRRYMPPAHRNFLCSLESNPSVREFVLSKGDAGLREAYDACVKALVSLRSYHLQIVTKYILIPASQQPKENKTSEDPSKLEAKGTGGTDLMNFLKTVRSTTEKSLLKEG

In the case of `Nc1ccc(O)cc1C(=O)C[C@H](N)C(=O)O`, in data set [1], the Retention time was found to be 3.9 min.
For the compound `N[C@@H](CC(=O)c1ccccc1NC=O)C(=O)O`, the Retention time in data set [2] is 4.3 min.
For `Nc1ccccc1C(=O)C[C@H](N)C(=O)O`, the Retention time in data set [2] was 4.5 min.
For the compound `NC(Cc1cn(CCF)c2ccccc12)C(=O)O` (racemic), the Activity is 0% in data set [3] and 2% in data set [4]. In addition, the Retention_time in data set [5] is given as 9.2 min.
Turning to `CC(C)(C)OC(=O)N[C@@H](Cc1c[nH]c2ccccc12)C(=O)O`, the Retention_time in data set [5] is reported as 5.9 min.
`N[C@@H](Cc1cn(Cc2cn(CCF)nn2)c2ccccc12)C(=O)O` showed a Retention_time in data set [5] of 16.4 min.
Regarding `CC(=O)N[C@@H](Cc1c[nH]c2ccccc12)C(=O)O` [ACETYLTRYPTOPHAN], in data set [5], the Retention_time was determined as 7 min.
On to `Cn1cc(C[C@H](N)C(=O)O)c2ccccc21` [(L)-1-METHYLTRYPTOPHAN], for which the Activity in data set [3] is 0%; in data set [4] it was 3%. The compound further yielded a Retention_time in data set [5] of 9.4 min.
With `CN(C=O)c1ccccc1C(=O)C[C@H](N)C(=O)O`, the Retention time in data set [6] worked out at 4.5 min.
As to `NCCc1c[nH]c2ccccc12` [TRYPTAMINE], the Retention_time in data set [5] came out at 9 min.
Consider `CNc1ccccc1C(=O)C[C@H](N)C(=O)O`, for which the Retention time in data set [6] came out at 7.4 min.
Take `CC(N)(Cc1c[nH]c2ccccc12)C(=O)O` (stereo not given): the Retention_time in data set [5] is 7 min.
Take `N[C@@H](Cc1c[nH]c2ccccc12)C(=O)O` [TRYPTOPHAN]: the figures for the Activity in data set [3] and in data set [4] were 67% and 100%, respectively. Besides, the Retention_time in data set [5] was 5.4 min.
For the compound `NC(CC(=O)c1ccccc1N(C=O)CCF)C(=O)O` (stereo not given), the Retention time in data set [7] stood at 5 min.
On to `N[C@@H](Cc1c[nH]c2ccc(O)cc12)C(=O)O` [OXITRIPTAN], for which the Activity in data set [3] stood at 0%; in data set [4], 14%. This compound also returned a Retention_time in data set [5] of 5.1 min.
For the compound `CC(N)Cc1c[nH]c2ccccc12` (stereo not given), the Retention_time in data set [5] is 11.1 min.
As for `NC(CC(=O)c1ccccc1NCCF)C(=O)O` (stereo not given), in data set [7], the Retention time was determined as 7.9 min.
